Tests used:
MDA-MB-231 [1] = assay: Cytotoxicity against human MDA-MB-231 cells assessed as reduction in cell viability after 48 hrs under hypoxic conditions by MTT assay; type: functional, cell-based; conditions: for IC50: MDA-MB-231, 48 h
In short: (§1)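 Cells cultured in high-glucose DMEM with 20% FBS at 37 °C and 5% CO2, seeded at 1x10^4/well, then dosed 24 h later (0–200 μM) for 48 h. Hypoxia: 1% O2, 5% CO2, balance N2 in a hypoxic workstation; normoxia: 20% O2 in air, 5% CO2. MTT (1 mg/ml) for 30 min at 37 °C, formazan dissolved in DMSO, A550. Untreated control set to 100%; quadruplicates, ≥3 cell batches, mean ± S.E.M.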

PC-3 [2] = assay: Cytotoxicity against human PC3 cells assessed as cell viability at 200 uM after 48 hrs under normoxic conditions by MTT assay (reference value: 100%); type: functional; conditions: PC-3, 48 h, read-out: Activity; in short: as §1
HT-29 [3] = assay: Cytotoxicity against human HT-29 cells assessed as cell viability at 100 uM after 48 hrs under hypoxic conditions by MTT assay (reference value: 100%); type: functional; conditions: Homo sapiens, HT-29, 48 h; read-out: Activity; in short: as §1
PC-3 [4] = assay: Cytotoxicity against human PC3 cells assessed as cell viability at 100 uM after 48 hrs under hypoxic conditions by MTT assay (reference value: 100%); type: functional; conditions: PC-3, 48 h, read-out: Activity; in short: as §1
PC-3 [5] = assay: Cytotoxicity against human PC3 cells assessed as reduction in cell viability after 48 hrs under normoxic conditions by MTT assay; type: functional, cell-based; conditions: for IC50: PC-3, 48 h; in short: as §1
HT-29 [6] = assay: Cytotoxicity against human HT-29 cells assessed as cell viability at 100 uM after 48 hrs under normoxic conditions by MTT assay (reference value: 100%); type: functional; conditions: Homo sapiens, HT-29, 48 h; read-out: Activity; in short: as §1
PC-3 [7] = assay: Cytotoxicity against human PC3 cells assessed as reduction in cell viability after 48 hrs under hypoxic conditions by MTT assay; type: functional, cell-based; conditions: for IC50: PC-3, 48 h; in short: as §1
MDA-MB-231 [8] = assay: Cytotoxicity against human MDA-MB-231 cells assessed as cell viability at 200 uM after 48 hrs under normoxic conditions by MTT assay (reference value: 100%); type: functional; conditions: MDA-MB-231, 48 h, read-out: Activity; in short: as §1
MDA-MB-231 [9] = assay: Cytotoxicity against human MDA-MB-231 cells assessed as cell viability at 100 uM after 48 hrs under normoxic conditions by MTT assay (reference value: 100%); type: functional; conditions: MDA-MB-231, 48 h, read-out: Activity; in short: as §1
MDA-MB-231 [10] = assay: Cytotoxicity against human MDA-MB-231 cells assessed as cell viability at 30 uM after 48 hrs under hypoxic conditions by MTT assay (reference value: 100%); type: functional; conditions: MDA-MB-231, 48 h, read-out: Activity; in short: as §1
PC-3 [11] = assay: Cytotoxicity against human PC3 cells assessed as cell viability at 200 uM after 48 hrs under hypoxic conditions by MTT assay (reference value: 100%); type: functional; conditions: PC-3, 48 h, read-out: Activity; in short: as §1
Carbonic anhydrase 9 = Carbonic anhydrase 9 (Homo sapiens, UniProt Q16790); assay: Inhibition of carbonic anhydrase 9 (unknown origin) preincubated for 15 mins by stopped flow CO2 hydration assay
MDA-MB-231 [12] = assay: Cytotoxicity against human MDA-MB-231 cells assessed as cell viability at 100 uM after 48 hrs under hypoxic conditions by MTT assay (reference value: 100%); type: functional; conditions: MDA-MB-231, 48 h, read-out: Activity; in short: as §1
HT-29 [13] = assay: Cytotoxicity against human HT-29 cells assessed as cell viability at 200 uM after 48 hrs under hypoxic conditions by MTT assay (reference value: 100%); type: functional; conditions: Homo sapiens, HT-29, 48 h; read-out: Activity; in short: as §1
HT-29 [14] = assay: Cytotoxicity against human HT-29 cells assessed as reduction in cell viability after 48 hrs under normoxic conditions by MTT assay; type: functional, cell-based; conditions: for IC50: HT-29, 48 h; in short: as §1
MDA-MB-231 [15] = assay: Cytotoxicity against human MDA-MB-231 cells assessed as cell viability at 200 uM after 48 hrs under hypoxic conditions by MTT assay (reference value: 100%); type: functional; conditions: MDA-MB-231, 48 h, read-out: Activity; in short: as §1
PC-3 [16] = assay: Cytotoxicity against human PC3 cells assessed as cell viability at 30 uM after 48 hrs under normoxic conditions by MTT assay (reference value: 100%); type: functional; conditions: PC-3, 48 h, read-out: Activity; in short: as §1
HT-29 [17] = assay: Cytotoxicity against human HT-29 cells assessed as cell viability at 30 uM after 48 hrs under hypoxic conditions by MTT assay (reference value: 100%); type: functional; conditions: Homo sapiens, HT-29, 48 h; read-out: Activity; in short: as §1
MDA-MB-231 [18] = assay: Cytotoxicity against human MDA-MB-231 cells assessed as reduction in cell viability after 48 hrs under normoxic conditions by MTT assay; type: functional, cell-based; conditions: for IC50: MDA-MB-231, 48 h; in short: as §1
Carbonic anhydrase 12 = Carbonic anhydrase 12 (Homo sapiens, UniProt O43570)
Carbonic anhydrase 12, sequence (O43570 whole entry): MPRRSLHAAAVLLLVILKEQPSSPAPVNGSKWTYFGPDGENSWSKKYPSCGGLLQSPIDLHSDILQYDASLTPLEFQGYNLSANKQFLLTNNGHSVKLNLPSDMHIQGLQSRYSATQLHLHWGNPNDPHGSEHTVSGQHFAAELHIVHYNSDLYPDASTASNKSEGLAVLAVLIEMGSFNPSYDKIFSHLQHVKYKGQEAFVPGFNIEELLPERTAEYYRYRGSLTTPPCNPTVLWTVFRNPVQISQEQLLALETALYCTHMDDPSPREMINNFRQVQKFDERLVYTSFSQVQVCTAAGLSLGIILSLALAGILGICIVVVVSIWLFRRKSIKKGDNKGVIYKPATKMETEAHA

PC-3 [19] = assay: Cytotoxicity against human PC3 cells assessed as cell viability at 30 uM after 48 hrs under hypoxic conditions by MTT assay (reference value: 100%); type: functional; conditions: PC-3, 48 h, read-out: Activity; in short: as §1
MDA-MB-231 [20] = assay: Cytotoxicity against human MDA-MB-231 cells assessed as cell viability at 30 uM after 48 hrs under normoxic conditions by MTT assay (reference value: 100%); type: functional; conditions: MDA-MB-231, 48 h, read-out: Activity; in short: as §1
HT-29 [21] = assay: Cytotoxicity against human HT-29 cells assessed as reduction in cell viability after 48 hrs under hypoxic conditions by MTT assay; type: functional, cell-based; conditions: for IC50: HT-29, 48 h; in short: as §1
PC-3 [22] = assay: Cytotoxicity against human PC3 cells assessed as cell viability at 100 uM after 48 hrs under normoxic conditions by MTT assay (reference value: 100%); type: functional; conditions: PC-3, 48 h, read-out: Activity; in short: as §1
HT-29 [23] = assay: Cytotoxicity against human HT-29 cells assessed as cell viability at 30 uM after 48 hrs under normoxic conditions by MTT assay (reference value: 100%); type: functional; conditions: Homo sapiens, HT-29, 48 h; read-out: Activity; in short: as §1
HT-29 [24] = assay: Cytotoxicity against human HT-29 cells assessed as cell viability at 200 uM after 48 hrs under normoxic conditions by MTT assay (reference value: 100%); type: functional; conditions: Homo sapiens, HT-29, 48 h; read-out: Activity; in short: as §1

Row | Compound | Activity (MDA-MB-231 [1]) | IC50 (MDA-MB-231 [1]) [µM] | viability at 200 µM (PC-3 [2]) [%] | viability at 100 µM (HT-29 [3]) [%] | viability at 100 µM (PC-3 [4]) [%] | Activity (PC-3 [5]) | IC50 (PC-3 [5]) [µM] | viability at 100 µM (HT-29 [6]) [%] | Activity (PC-3 [7]) | IC50 (PC-3 [7]) [µM] | viability at 200 µM (MDA-MB-231 [8]) [%] | viability at 100 µM (MDA-MB-231 [9]) [%] | viability at 30 µM (MDA-MB-231 [10]) [%] | viability at 200 µM (PC-3 [11]) [%] | Ki (Carbonic anhydrase 9) [µM] | viability at 100 µM (MDA-MB-231 [12]) [%] | viability at 200 µM (HT-29 [13]) [%] | Activity (HT-29 [14]) | IC50 (HT-29 [14]) [µM] | viability at 200 µM (MDA-MB-231 [15]) [%] | further results
1 | NS(=O)(=O)c1cc(NC(=O)c2ccc(F)cc2)c(OC(=O)c2ccc(F)cc2)c([N+](=O)[O-])c1 | Dose-dependent effect | 52.3 | 10.2 | 24.2 | 29.9 | Dose-dependent effect | 30.6 | 5.7 | Dose-dependent effect | 56.3 | 85.8 | 89.3 | 92.9 | 15.6 | 0.1 | 13.3 | 8.4 | Dose-dependent effect | 40.6 | 13 | viability at 30 µM (PC-3 [16]): 51.6%; viability at 30 µM (HT-29 [17]): 96.6%; Activity (MDA-MB-231 [18]): Dose-dependent effect; IC50 (MDA-MB-231 [18]): > 200 µM; Ki (Carbonic anhydrase 12): 0.21 µM; viability at 30 µM (PC-3 [19]): 95.7%; viability at 30 µM (MDA-MB-231 [20]): 89.5%; Activity (HT-29 [21]): Dose-dependent effect; IC50 (HT-29 [21]): 58.6 µM; viability at 100 µM (PC-3 [22]): 13.9%; viability at 30 µM (HT-29 [23]): 62.8%; viability at 200 µM (HT-29 [24]): 6.6%
2 | CC(=O)OC[C@@H]1O[C@@H](OC(C)=O)[C@@H](NC(=O)Nc2cc(S(N)(=O)=O)cc([N+](=O)[O-])c2O)[C@H](OC(C)=O)[C@H]1OC(C)=O | Dose-dependent effect | > 200 | 68.3 | 79.8 | 85.2 | Dose-dependent effect | > 200 | 100 | Dose-dependent effect | > 200 | 103 | 111 | 99.5 | 70.6 | 0.29 | 90.7 | 84.8 | Dose-dependent effect | > 200 | 65.9 | viability at 30 µM (PC-3 [16]): 59.6%; viability at 30 µM (HT-29 [17]): 95.6%; Activity (MDA-MB-231 [18]): Dose-dependent effect; IC50 (MDA-MB-231 [18]): > 200 µM; Ki (Carbonic anhydrase 12): 0.79 µM; viability at 30 µM (PC-3 [19]): 91.5%; viability at 30 µM (MDA-MB-231 [20]): 100%; Activity (HT-29 [21]): Dose-dependent effect; IC50 (HT-29 [21]): > 200 µM; viability at 100 µM (PC-3 [22]): 67.5%; viability at 30 µM (HT-29 [23]): 111%; viability at 200 µM (HT-29 [24]): 103%
3 | Cc1cc(C)[n+](-c2cc(S(N)(=O)=O)cc([N+](=O)[O-])c2O)c(C)c1.[O-][Cl+3]([O-])([O-])[O-] | Dose-dependent effect | > 200 | 50.3 | 62.5 | 104 | Dose-dependent effect | 140 | 97.2 | Dose-dependent effect | > 200 | 4 | 2.9 | 98.9 | 88.9 | 0.15 | 111 | 59.4 | Dose-dependent effect | > 200 | 98.3 | viability at 30 µM (PC-3 [16]): 77.4%; viability at 30 µM (HT-29 [17]): 72.2%; Activity (MDA-MB-231 [18]): Dose-dependent effect; IC50 (MDA-MB-231 [18]): < 30 µM; Ki (Carbonic anhydrase 12): 0.22 µM; viability at 30 µM (PC-3 [19]): 97.7%; viability at 30 µM (MDA-MB-231 [20]): 40.7%; Activity (HT-29 [21]): Dose-dependent effect; IC50 (HT-29 [21]): > 200 µM; viability at 100 µM (PC-3 [22]): 58%; viability at 30 µM (HT-29 [23]): 101%; viability at 200 µM (HT-29 [24]): 89.4%

Reference: ChEMBL document CHEMBL4261658, “4-Hydroxy-3-nitro-5-ureido-benzenesulfonamides Selectively Target the Tumor-Associated Carbonic Anhydrase Isoforms IX and XII Showing Hypoxia-Enhanced Antiproliferative Profiles” (J Med Chem, 2018)
